TAAR1 antag: human TAAR1 antagonism | actives 1.5% (n = 360,000) | CHO RD-HGA16 TAAR1, Fluo-8 calcium fluorescence, antagonist | inhibition, % at 3 µM | Q96RJ0;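 active = inhibition above a per-plate cutoff, the mean inhibition of test compounds on that plate plus 3 SD, cut at about 49% in these data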
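Test system: CHO RD-HGA16 cells bearing hTAAR1 | Reagent: β-PEA, EC80 | Compound dosing: 3 µM, single point | Schedule: Dye loading 75 min at 37 °C, then 30 min room temperature | Signal: Calcium fluorescence with Fluo-8 | Evaluation: Percent inhibition of PEA-evoked calcium signal, max/basal emission ratio | Control set: DMSO-only wells and EC80 β-PEA-stimulated wells | Repeats: Singlicate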
ANO1 block: blocks the mouse calcium-activated chloride channel TMEM16A | AID 588511 | HEK293 TMEM16A/YFP iodide influx fluorescence, ionomycin | Q8BHY3 | normalized B-score (activity score, 25-100; higher = stronger inhibition) at 10 µM | actives 1.2% (n = 310,000);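 active = ratio plate-corrected score three or more library SD toward inhibition, starting fluorescence score within five deviations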;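 also: score derived from kinetic fluorescence span divided by baseline fluorescence per well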
Target sequence (Q8BHY3 whole entry, looked up): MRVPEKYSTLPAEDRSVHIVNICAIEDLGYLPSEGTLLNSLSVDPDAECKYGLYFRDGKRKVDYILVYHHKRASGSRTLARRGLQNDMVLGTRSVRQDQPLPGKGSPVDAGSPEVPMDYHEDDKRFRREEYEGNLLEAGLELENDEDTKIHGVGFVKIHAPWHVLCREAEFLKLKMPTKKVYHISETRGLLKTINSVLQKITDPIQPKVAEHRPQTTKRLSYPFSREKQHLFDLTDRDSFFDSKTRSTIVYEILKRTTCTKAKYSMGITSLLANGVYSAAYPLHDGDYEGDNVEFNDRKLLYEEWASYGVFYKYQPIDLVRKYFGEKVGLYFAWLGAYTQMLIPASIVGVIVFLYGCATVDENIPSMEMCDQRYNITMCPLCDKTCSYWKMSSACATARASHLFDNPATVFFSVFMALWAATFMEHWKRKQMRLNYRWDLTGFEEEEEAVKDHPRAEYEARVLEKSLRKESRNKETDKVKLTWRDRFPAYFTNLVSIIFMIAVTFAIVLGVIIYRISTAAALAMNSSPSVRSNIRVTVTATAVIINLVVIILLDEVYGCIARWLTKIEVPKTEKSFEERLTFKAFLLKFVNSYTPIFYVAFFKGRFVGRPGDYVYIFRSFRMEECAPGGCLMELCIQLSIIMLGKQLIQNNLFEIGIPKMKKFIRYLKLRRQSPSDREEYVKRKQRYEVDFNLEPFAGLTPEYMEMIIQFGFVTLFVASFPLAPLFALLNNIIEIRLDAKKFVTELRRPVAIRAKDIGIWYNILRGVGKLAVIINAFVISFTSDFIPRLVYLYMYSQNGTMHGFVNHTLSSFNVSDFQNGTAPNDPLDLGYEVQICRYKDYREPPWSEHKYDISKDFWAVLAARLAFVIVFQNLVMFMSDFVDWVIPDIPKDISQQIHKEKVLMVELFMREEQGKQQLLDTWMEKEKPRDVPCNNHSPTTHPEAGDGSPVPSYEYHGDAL
CRFBP-R2 block: CRF-BP/CRF-R2 complex antagonism; HEK293 CRF-R2/CRF-BP, CRF-induced calcium fluorescence; inhibition, % at 11.8 µM; actives 0.59% (n = 350,000);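 active = inhibition of the ligand-induced calcium signal above about 50% at the single tested concentration, limit read from the data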
TAAR1 ag: agonists of human TAAR1. CHO RD-HGA16 TAAR1, Fluo-8 calcium fluorescence; vehicle wells 0%, saturating PEA agonist 100%. activation, % at 3 µM. actives 0.99% (n = 360,000);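 active = activation above the mean activation of all test compounds in the run plus 3 SD, cut at about 38% in these data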
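System: CHO-derived RD-HGA16 cells with stable Gα16 and human TAAR1 / Times: 17-24 h plating, Fluo-8 75 min 37 °C, 30 min RT / Technique: calcium-sensitive Fluo-8 signal, excitation 470-495, emission 515-575 nm / Measure: % activation relative to PEA EC100 response / Benchmarks: DMSO and PEA EC100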
TMEM16A act: activators or potentiators of mouse TMEM16A chloride channel; Q8BHY3; HEK293 TMEM16A/YFP-H148Q/I152L, iodide quench fluorescence; hits give low values; B-score at 10 µM; actives 0.3% (n = 340,000); AID 623877;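 active = fluorescence-ratio B-score plate-corrected deviation score at least 3 library SD below zero, with starting fluorescence score within 5 deviations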;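 also: channel opened by trigger with iodide after compound preincubation; score built on the fluorescence ratio of max minus min over baseline; more negative score means more quench and so TMEM16A activation or potentiation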
CRFBP-R2 agonist: agonists of human CRF-binding protein/CRF-R2 receptor complex | actives 0.46% (n = 350,000) | HEK293 CRF-R2/CRF-BP, calcium dye fluorescence (FLIPR); percent of saturating CRF peptide response | AID 588473 | activation, % at 13.2 µM;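 active = activation of at least 50%, plus an integration ratio under a set limit after plate pattern correction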
TMEM16A reconf: TMEM16A (mouse) chloride channel inhibition, re-confirmation; shares compounds with ANO1 block; HEK293 TMEM16A/YFP-H148Q, iodide quench fluorescence; ionomycin added to raise cell calcium; inhibition, % at 10 µM; actives 39% (n = 2,300);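 active = mean duplicate percent inhibition, scaled so buffer wells are 0 and the reference blocker 100, over three buffer SD above buffer mean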
TMEM16A Ca cntr: calcium mobilization counter-screen hit for TMEM16A inhibitor series; shares compounds with ANO1 block; TMEM16A/YFP HEK293, Fluo4 calcium mobilization; calcium response (% of ionomycin), % at 10 µM; actives 2% (n = 2,300); AID 652231;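 active = duplicate-averaged calcium signal over 20% of the ionomycin maximum, relative to buffer baseline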;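 also: each well's signal is peak minus trough fluorescence divided by its pre-addition baseline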
YFP-HEK293 quench: parental YFP-HEK293 iodide quench counter-screen activity | shares compounds with ANO1 block | ionomycin | YFP ratio F(max-min)/F0 at 10 µM | 2,300 tested, under 10 active | AID 652233;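 active = yellow fluorescent protein signal ratio exceeding the buffer control mean by over 5 SD of those controls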;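 also: ratio is mean of duplicate wells from kinetic YFP trace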
ClC-1 rat inh: selectivity of TMEM16A inhibitors: inhibition of rat ClC-1 chloride channel; shares compounds with ANO1 block; CHO ClC-1-YFP, iodide influx fluorescence quench; iodide control reads 0, buffer control 100; ratio percent, % at 10 µM; 2,300 tested, under 10 active;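 active = duplicate-mean ratio percent above the mean of iodide-only control wells, which defines zero, plus 5 of their SD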;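 also: higher percent means stronger block of ClC-1 iodide influx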
A number is an active result; i = inactive; nt = no result given. This is a sample that favours compounds with a hit; in the whole collection about 3.9% have one here.

SMILES | TAAR1 antag | ANO1 block | CRFBP-R2 block | TAAR1 ag | TMEM16A act | CRFBP-R2 agonist | TMEM16A reconf | TMEM16A Ca cntr | YFP-HEK293 quench | ClC-1 rat inh
COC(=O)c1[nH]c2ccc(C)cc2c1NC(=O)CN1CCN(c2ccccc2)CC1 | i | 100 | i | i | i | i | 20% | i | i | i
CC(=O)c1sc(NC(=O)C2(F)C(F)(F)C(F)(F)C(F)(F)C(F)(F)C2(F)F)nc1C | i | 100 | 66 | i | i | i | 43% | i | i | i
CC1(CCC(=O)N2CCCC(N3CCN(c4ccc(F)cc4)CC3)C2)CC1 (stereo not given) | i | i | i | i | i | i | nt | nt | nt | nt
COc1ccc(-c2nc(C#N)c(N3CCc4ccccc4C3)o2)cc1OC | i | 100 | i | i | i | i | i | i | i | i
Cc1ccc(Nc2nc3nonc3[nH]c2=O)cc1Cl | i | 100 | i | i | i | i | 40% | i | i | i
CCCS(=O)(=O)NC(=O)C1(C)CCN(C(=O)CSc2ccccc2)C1 (stereo not given) | i | nt | nt | i | nt | nt | nt | nt | nt | nt
CCC(=O)N1CCC1(C)C(=O)Nc1cccc(OC)c1OC (stereo not given) | i | nt | nt | i | nt | nt | nt | nt | nt | nt
CCOc1ccccc1C(=O)OCC(=O)NCC1CCCCC1 | i | i | i | i | i | i | nt | nt | nt | nt
N#Cc1ccc(C(CC(=O)O)N2Cc3ccccc3C2=O)cc1 (stereo not given) | i | i | i | i | i | i | nt | nt | nt | nt
Cc1nn(CC(=O)NC(=O)NC2CCCC(C)C2C)c(=O)c(C#N)c1C (stereo not given) | i | i | i | i | i | i | nt | nt | nt | nt
CC(C)c1ccc2[nH]c3c(c2c1)[C@@H]1CCN2C(=O)CCC[C@H](C3)[C@H]12 | i | i | i | i | i | i | nt | nt | nt | nt
COc1cc2cc(C(c3nnnn3C3CCCC3)N3CCc4ccccc43)c(=O)[nH]c2cc1OC (stereo not given) | nt | i | i | nt | i | i | nt | nt | nt | nt
CC1=C(C(=O)N2CCOCC2)CC(CC(=O)NCCN2CCOCC2)C(=O)N1Cc1ccc(F)cc1 (stereo not given) | i | nt | i | i | nt | i | nt | nt | nt | nt
CCC(=O)c1ccc(OCC(=O)Nc2nc(C)cs2)cc1 | i | nt | i | i | i | i | nt | nt | nt | nt
Cn1[nH]c(CSc2ccc(Cl)cc2)cc1=O | i | i | i | i | i | i | nt | nt | nt | nt
COC(=O)c1c(NS(=O)(=O)c2ccc(C)cc2)sc2c1CCC(C)C2 (stereo not given) | i | 100 | i | i | i | i | 30% | i | i | i
COc1ccc(CCCc2nnc(SCC(=O)Nc3cccc(C)c3)o2)cc1 | i | 25 | i | i | i | i | 18% | i | i | i
Cc1cc(Cl)c(S(=O)(=O)N2CCSCC2)cc1OCC(=O)NC1CCCCC1 | 54 | 100 | i | i | i | i | 28% | i | i | i
CCOC(=O)c1cc2ccccc2n1CCN(CC)CC | i | 25 | i | i | i | 74 | i | i | i | i
COc1ccccc1N1CCN(C(c2ccc(Cl)cc2)c2nnnn2C(C)(C)C)CC1 (stereo not given) | i | 100 | 119 | i | i | i | i | i | i | i
O=C(Nc1cccc(C(F)(F)F)c1)c1csc(-c2ccncc2)n1 | i | i | i | i | i | i | nt | nt | nt | nt
COc1ccc(NS(=O)(=O)c2ccc3c(c2)Cc2ccccc2-3)cn1 | i | 25 | i | i | i | i | i | i | i | i
Cc1cc(=O)oc2cc(OCC(=O)OCC(=O)N(C)C3CCS(=O)(=O)C3)ccc12 (stereo not given) | i | i | i | i | i | i | i | i | i | i
CCCCC(NC(=O)c1ccc(C#N)cc1)C(=O)NCCC (stereo not given) | i | nt | i | i | i | i | nt | nt | nt | nt
Cc1nc(-c2c(-c3ccc(O)cc3O)noc2C(F)(F)F)cs1 | i | 100 | i | i | i | i | i | i | i | i
SMILES | TAAR1 antag | ANO1 block | CRFBP-R2 block | TAAR1 ag | TMEM16A act | CRFBP-R2 agonist | TMEM16A reconf | TMEM16A Ca cntr | YFP-HEK293 quench | ClC-1 rat inh
CC(C)C[C@@H]1COc2cc(N3CC[C@H](O)C3)ccc2S(=O)(=O)N1 | i | nt | nt | i | nt | nt | nt | nt | nt | nt
O=C(CSc1ccc(F)cc1)N1CCC(c2nc3ccccc3s2)CC1 | 52 | 100 | i | i | i | i | 29% | i | i | i
COc1ccc(C2(O)CCN(CC(=O)Nc3nc(-c4ccccc4)cs3)CC2)cc1 | 51 | 25 | i | i | i | i | 36% | i | i | i
O=C(COc1ccccc1)NNc1c2ccccc2nc2ccccc12 | i | i | i | i | i | i | nt | nt | nt | nt
O=C(NCc1cccs1)C1CC(c2ccc(Cl)c(Cl)c2)=NO1 (stereo not given) | i | i | i | i | i | i | nt | nt | nt | nt
CCN1C[C@@H]2[C@@H]3C(=O)N(Cc4ccccc4)C(=O)[C@@H]3[C@](CC)(C1=O)N2C(=O)c1ccc(C(F)(F)F)cc1 | i | nt | i | i | i | i | nt | nt | nt | nt
O=S(=O)(c1ccccc1)N1CCN(c2ccnc3cc(Cl)ccc23)CC1 | i | 100 | i | i | i | i | i | i | i | i
COc1cc(-c2nnc(SCC(=O)c3ccccc3)o2)cc(OC)c1OC | i | i | i | i | i | i | nt | nt | nt | nt
Oc1ccc(-c2[nH]ncc2-c2ccc(Cl)cc2)c(O)c1 | i | 25 | i | i | i | i | i | i | i | i
O=S(=O)(Nc1ccc(Cl)cc1)c1ccc2c(c1)CCO2 | i | 25 | i | i | i | i | i | i | i | i
Cc1ccc(C)c(NC(=O)CSc2nnc(-c3ccccc3)o2)c1 | i | 100 | i | i | i | i | i | i | i | i
Cc1ccccc1NC(=S)NNc1ncc(C(F)(F)F)cc1Cl | i | i | i | i | i | i | nt | nt | nt | nt
COc1cccc(NC(=O)Nc2nc(-c3ccc(OC)c(OC)c3)cs2)c1 | 82 | 25 | i | i | i | i | 20% | i | i | i

Assay outcomes as filed in PubChem BioAssay.
